Assays:
[1] = (§1) Toxicity liver stage against HepG2, at 10uM; type: cell-based; set-up: test concentration 10 uM, cell line HepG2-A16-CD81EGFP; details: human, HepG2-A16-CD81EGFP cells; read-out: INHIBITION
How it was run: (§2)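 Uninfected HepG2-A16-CD81EGFP cells, 3 × 10^3 per well, 1536-well, plated on prespotted compound at 10 μM final, parasite-free screening media added to match infected plates; puromycin 10 μM positive, DMSO 0.5% negative; run in parallel with 48 h PbLuc assay at 37 °C, 5% CO2; viability by CellTiter-Glo luminescence, normalized to controls.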

HepG2 = experiment: as §1; type: cell-based; set-up: test concentration 10 uM, cell line HepG2-A16-CD81EGFP; details: human, hepg2, 10 µM; 10 µM; how it was run: as §2

For `CC(=O)c1ccc(OCC(=O)c2cccn2C)cc1`, the cytotoxicity at 10 µM [1] was 27.6%.
Work on `CCc1c(C)nn2c(O)cc(C3CCN(C(=O)c4ccccn4)C3)nc12` (centres undefined) yielded a cytotoxicity at 10 µM [1] of 6.7% and an INHIBITION (HepG2) of 4.85%.
In the case of `Cc1cccc(NC(=O)NC2CCC3(C2)OCCO3)c1Cl` (centres undefined), the cytotoxicity at 10 µM [1] is reported as 10.6%.
`CC(O)CN1CCN(Cc2coc(-c3cccc(Cl)c3)n2)CC1` (centres undefined) gave a cytotoxicity at 10 µM [1] of -4.73%.
`Cc1cc(C(=O)N2CCNC(=O)C2)c(C)n1Cc1ccccn1` gave a cytotoxicity at 10 µM [1] of -2.33%.
Molecule `COc1ccc(F)cc1CN1CCN(Cc2nccn2C)C(C)C1` (centres undefined) has a cytotoxicity at 10 µM [1] of 2.01%.
Molecule `N#CCCN(Cc1ccco1)C(=O)CCCc1ccccc1` has a cytotoxicity at 10 µM [1] of 73.1%.
Molecule `Cc1cnc(CCNC(=O)NCCOc2ncccc2Cl)s1` has a cytotoxicity at 10 µM [1] of 9.18%.
In the case of `COc1ccc(C)cc1CNC(=O)C1=NN(c2ccccc2)C(=O)CN1`, the cytotoxicity at 10 µM [1] is reported as 12.8%.
`O=C(c1ccn(-c2cccc(F)c2)n1)N1CCN(CCO)CC1` gave a cytotoxicity at 10 µM [1] of -4.67%.
In the case of `O=C1CN(Cc2nnc(-c3ccc(Cl)cc3)o2)CCN1`, the cytotoxicity at 10 µM [1] is reported as -0.238%.
For `Cc1ccc(NC(=O)NC(C)Cn2cccn2)cc1` (centres undefined), the cytotoxicity at 10 µM [1] was -0.577%.
Molecule `CN(C)C(=O)c1cnc(-c2ccc3c(c2)OCO3)s1` has a cytotoxicity at 10 µM [1] of 5.29%.
For `COc1ccccc1OCC(=O)NCc1ncc(C)c(OC)c1C`, the cytotoxicity at 10 µM [1] was -6.63%.
In the case of `CNC(=O)c1ccc(CNC(=O)c2cc(C(C)C)n(C)n2)cc1`, the cytotoxicity at 10 µM [1] is reported as -9.71%.
`O=C(Nc1ccccc1)c1ccc(NCc2nccs2)nn1` gave a cytotoxicity at 10 µM [1] of 5.62%.
Molecule `Cc1nc(-c2cccc(C(=O)N(C)C)c2)cs1` has a cytotoxicity at 10 µM [1] of 1.77%.
Molecule `Clc1ccc(CNc2ccc(Cl)cn2)cc1` has a cytotoxicity at 10 µM [1] of 6.96%.
`Cc1ccsc1CNC(=O)CSc1nnc[nH]1` showed a cytotoxicity at 10 µM [1] of -0.655%.
With `CNc1ncc(CN(C)C(=O)[C@@]23CNC[C@@H]2CN(C(=O)C2CC2)C3)cn1` the cytotoxicity at 10 µM [1] was 4.67%.
In the case of `CC(NS(C)(=O)=O)C(=O)N(C)Cc1csc(-c2ccccc2)n1` (centres undefined), the cytotoxicity at 10 µM [1] is reported as 2.5%.
For `FC(F)(F)C1CN(c2nc(-c3ccccc3)no2)CCO1` (centres undefined), the cytotoxicity at 10 µM [1] was -1.52%.
In the case of `CO[C@H]1C[C@@H](O)C12CCN(C(=O)c1cccc(CCC(C)(C)O)c1)CC2`, the cytotoxicity at 10 µM [1] is reported as 2.74%.
For `O=C(Nc1ccc(F)cc1)C1CNCCN1C(=O)CC1CCCCC1` (centres undefined), the cytotoxicity at 10 µM [1] was 7.01%.
Molecule `Cc1nnc(NC(=O)NCc2ccc(F)cc2)s1` has a cytotoxicity at 10 µM [1] of -26%.
With `CN(C)C(=O)c1cccc(CN2CCN(CCO)CC2)c1` the cytotoxicity at 10 µM [1] was -28.6%.
`CN1C[C@H]2CC[C@@H](C1)N(Cc1ccccc1OCCN1CCOCC1)C2` showed a cytotoxicity at 10 µM [1] of -3%.
With `Cc1ccc(SCCCNC(=O)c2cn(C3CCC(N)CC3)nn2)cc1` (centres undefined) the cytotoxicity at 10 µM [1] was -8.33%.

— ChEMBL document CHEMBL4513216, “Probing the Open Global Health Chemical Diversity Library for Multistage-Active Starting Points for Next-Generation Antimalarials” (ACS Infect Dis, 2020)
